This note sets out measurements from ChEMBL document CHEMBL1159072, “Side chain SAR of bicyclic beta-lactamase inhibitors (BLIs). 1. Discovery of a class C BLI for combination with imipinem” (Bioorg Med Chem Lett, 2010).

Structures are written as SMILES.

In assay [1] the target is Beta-lactamase (Pseudomonas aeruginosa (strain ATCC 15692 / PAO1 / 1C / PRS 101 / LMG12228)) (UniProt P24735). Put plainly: Inhibition of Pseudomonas aeruginosa CL5701 beta lactamase AmpC assessed as concentration required to reduce imipenem MIC.
Sequence of Beta-lactamase (Pseudomonas aeruginosa (strain ATCC 15692 / PAO1 / 1C / PRS 101 / LMG12228)) (P24735 27-397 limits assumed): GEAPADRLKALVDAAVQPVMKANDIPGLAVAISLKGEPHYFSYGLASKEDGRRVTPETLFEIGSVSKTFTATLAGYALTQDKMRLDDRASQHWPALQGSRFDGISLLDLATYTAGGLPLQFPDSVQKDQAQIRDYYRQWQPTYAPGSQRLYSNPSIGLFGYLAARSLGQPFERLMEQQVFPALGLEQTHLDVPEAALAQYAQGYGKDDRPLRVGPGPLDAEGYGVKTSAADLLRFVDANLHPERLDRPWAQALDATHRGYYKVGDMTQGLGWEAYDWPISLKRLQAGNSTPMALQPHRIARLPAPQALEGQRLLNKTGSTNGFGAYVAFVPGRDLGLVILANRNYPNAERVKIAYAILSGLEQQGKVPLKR
In assay [2] the test system is Pseudomonas aeruginosa. As to the kind of experiment: Antimicrobial activity against Pseudomonas aeruginosa CL5701 infected in mouse spleen assessed as reduction in colony forming unit at 4.7 mg/kg qid for 1 hr administered after 1.25 hrs of infusion. The assay is classed as functional. A digest of the protocol:
(§1)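 In vivo P. aeruginosa CL5701 infection: imipenem/cilastatin 2.5 mpk given with the BLI at 2.35 or 4.7 mpk, by 1.25 h infusion QID for 1 day. Bacterial CFU counted in the spleen and expressed as log reduction relative to imipenem/cilastatin alone.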

The next assay concerns the target Beta-lactamase (Pseudomonas aeruginosa (strain ATCC 15692 / PAO1 / 1C / PRS 101 / LMG12228), UniProt P24735). As to the kind of experiment: Inhibition of Pseudomonas aeruginosa beta lactamase AmpC by spectrophotometry. The method, boiled down: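 Nitrocefin hydrolysis by P. aeruginosa AmpC, enzyme and substrate in 100 mM KH2PO4 pH 7 with 0.005% BSA. Inhibitor serially diluted from DMSO and preincubated with AmpC 40 min at room temperature. Substrate then added for a further 40 min, quenched with 2.5 N acetic acid, absorbance read at 492 nm. IC50 taken from semi-log plots of inhibition versus concentration.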

Assay [3] deals with Pseudomonas aeruginosa. As to the kind of experiment: Antimicrobial activity against Pseudomonas aeruginosa CL5701 infected in mouse spleen assessed as reduction in colony forming unit at 2.5 mg/kg qid for 1 hr administered after 1.25 hrs of infusion. The assay is classed as functional. The method, boiled down: as §1
Assay [4] concerns Pseudomonas aeruginosa. As to the kind of experiment: Antimicrobial activity against Pseudomonas aeruginosa CL5701 infected in mouse spleen assessed as reduction in colony forming unit at 2.35 mg/kg qid for 1 hr administered after 1.25 hrs of infusion. The assay is classed as functional. A digest of the protocol: as §1

Sequence of Beta-lactamase (P24735 whole entry): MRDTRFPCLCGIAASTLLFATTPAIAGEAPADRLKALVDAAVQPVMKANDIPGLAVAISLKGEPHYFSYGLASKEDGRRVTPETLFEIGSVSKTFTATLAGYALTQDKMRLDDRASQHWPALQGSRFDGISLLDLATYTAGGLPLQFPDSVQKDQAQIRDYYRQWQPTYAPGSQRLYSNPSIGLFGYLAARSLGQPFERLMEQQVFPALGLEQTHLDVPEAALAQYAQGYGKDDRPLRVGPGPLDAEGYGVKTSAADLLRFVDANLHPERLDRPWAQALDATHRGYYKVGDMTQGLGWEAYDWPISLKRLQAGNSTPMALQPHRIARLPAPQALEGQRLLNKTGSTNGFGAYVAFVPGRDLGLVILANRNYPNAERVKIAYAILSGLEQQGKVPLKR

Consider `O=C(NC1CCNCC1)N1CC[C@@H]2[C@H]1C(=O)N2S(=O)(=O)O`, for which the Activity in assay [1] is 21 µM. Further, the log10cfu in the assay with Pseudomonas aeruginosa [2] is 4.7. On Beta-lactamase, `O=C(NC1CCCCNCCC1)N1CC[C@@H]2[C@H]1C(=O)N2S(=O)(=O)O` (stereo in doubt; 14) [listing 1 of 2 here] gave an IC50 of 5 µM. On to `O=C(N[C@@H]1CNCCOC1)N1CC[C@@H]2[C@H]1C(=O)N2S(=O)(=O)O`, for which the Activity in assay [1] was 25 µM.

In the case of `O=C(NC1CCCCNCCC1)N1CC[C@@H]2[C@H]1C(=O)N2S(=O)(=O)O` (stereo in doubt; 14) [listing 2 of 2 here], the Activity in assay [1] was more than 100 µM. Turning to `O=C(N[C@H]1CCCCNC1)N1CC[C@@H]2[C@H]1C(=O)N2S(=O)(=O)O`, in assay [1], the Activity came out at 50 µM. The compound also displayed an IC50 at Beta-lactamase of 1.9 µM.

`O=C(NC1CCCCNCC1)N1CC[C@@H]2[C@H]1C(=O)N2S(=O)(=O)O` (stereo in doubt; 12): the Activity in assay [1] was more than 100 µM. As for `O=C(NC1CCCCNCCC1)N1CC[C@@H]2[C@H]1C(=O)N2S(=O)(=O)O` (stereo in doubt; 13) [listing 1 of 2 here], the Activity in assay [1] is more than 100 µM. Regarding `O=C(NC1CCCCNCCC1)N1CC[C@@H]2[C@H]1C(=O)N2S(=O)(=O)O` (stereo in doubt; 13) [listing 2 of 2 here], the IC50 at Beta-lactamase turned out to be 4 µM.

Regarding `O=C(NC1CCCNCCC1)N1CC[C@@H]2[C@H]1C(=O)N2S(=O)(=O)O`, in assay [1], the Activity is 25 µM. Besides, the IC50 on Beta-lactamase is 3.4 µM.

For the compound `O=C(N[C@@H]1CCCNCC1)N1CC[C@@H]2[C@H]1C(=O)N2S(=O)(=O)O`, the Activity in assay [1] was determined as 25 µM. For `O=C(N[C@H]1CNCCOC1)N1CC[C@@H]2[C@H]1C(=O)N2S(=O)(=O)O`, the Activity in assay [1] stood at 50 µM.

For `O=C1NCCCC[C@@H]1NC(=O)N1CC[C@@H]2[C@H]1C(=O)N2S(=O)(=O)O`, the Activity in assay [1] was more than 100 µM. On Beta-lactamase, this compound returned a concentration for half-maximal inhibition (IC50) of 0.8 µM. Consider `O=C(NC1CNCCNC1)N1CC[C@@H]2[C@H]1C(=O)N2S(=O)(=O)O`, for which the Activity in assay [1] is 100 µM. For the same compound, the IC50 at Beta-lactamase was 17 µM. Take `O=C(NC1CCCCNCC1)N1CC[C@@H]2[C@H]1C(=O)N2S(=O)(=O)O` (single isomer, unassigned): in assay [1], the Activity worked out at 12.5 µM. As to `O=C(N[C@H]1CCCNCC1)N1CC[C@@H]2[C@H]1C(=O)N2S(=O)(=O)O`, the Activity in assay [1] was found to be 9.4 µM. In addition, the log10cfu in the assay with Pseudomonas aeruginosa [3] and in the assay on Pseudomonas aeruginosa [4] was 4.6 in each case. For the same compound, at Beta-lactamase, the IC50 was determined as 1 µM. For the compound `O=C(NC1CCCCCC1)N1CC[C@@H]2[C@H]1C(=O)N2S(=O)(=O)O`, the Activity in assay [1] is more than 100 µM.

A word on the IC50: it is the concentration that gives 50% inhibition. Read a high IC50 as a need for much substance.
